From ChEMBL document CHEMBL4041524, “Synthesis and Characterization of a Novel γ-Aminobutyric Acid Type A (GABAA) Receptor Ligand That Combines Outstanding Metabolic Stability, Pharmacokinetics, and Anxiolytic Efficacy” (J Med Chem, 2016) come the findings set out here.

Data set [1] in a line: Clearance in femoral artery/vein cannulated Sprague-Dawley rat at 1 mg/kg, iv administered […] as single dose by LC-MS/MS analysis. The data set is classed as ADME, organism-based. To be noted: in vivo. The method in brief: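 Male Sprague-Dawley rats (n = 3 per time point) were dosed 1 mg/kg i.v. or 10 mg/kg i.p. Plasma concentrations were measured at set time points. Clearance, Vdss and T½ came from the i.v. arm, and AUC, Cmax and Tmax from the i.p. arm.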

Data set [2] relates to Liver. The data set can be described thus: Metabolic stability in rat liver microsomes assessed as compound remaining at 4 uM measured after 30 mins in presence of NADPH by LC-MS/MS analysis. To be noted: 0.5 h. It counts as ADME, microsome. The gist of the method:
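Human, mouse or rat liver microsomes were incubated with compound at 4 μM final for 30 min at 37 °C (n = 1). Percent of parent remaining was quantified by LC-MS/MS.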
In general terms: Liver microsomes are vesicles of endoplasmic reticulum, rich in cytochrome P450 enzymes.

For data set [3], the target named is GABA-A receptor; alpha-2/beta-3/gamma-2 (Homo sapiens) (UniProt P18507+P28472+P47869). As to the kind of experiment: Modulation of recombinant GABA alpha2beta3gamma2 receptor (unknown origin) expressed in Xenopus laevis oocytes assessed as change in GABA-induced EC(3 to 6) current at 100 nM by two-electrode voltage clamp assay. The data set is classed as cell-based. The method in brief: (§1)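 Xenopus laevis oocytes expressing α1, α2, α3 or α5 β3γ2 GABAARs were recorded by two-electrode voltage clamp. Modulation of the GABA EC3-6 current (taken as 100%) was tested at 100 nM, 1 μM and 10 μM in the same cells. Values are mean ± SEM, n = 3–4.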
Background: Two-electrode voltage clamp is typically applied to oocytes expressing channels or transporters.

In data set [4] the target is T1, GABA-A receptor; alpha-1/beta-3/gamma-2 (Homo sapiens, UniProt P14867+P18507+P28472).
T1 sequence (P14867 whole entry): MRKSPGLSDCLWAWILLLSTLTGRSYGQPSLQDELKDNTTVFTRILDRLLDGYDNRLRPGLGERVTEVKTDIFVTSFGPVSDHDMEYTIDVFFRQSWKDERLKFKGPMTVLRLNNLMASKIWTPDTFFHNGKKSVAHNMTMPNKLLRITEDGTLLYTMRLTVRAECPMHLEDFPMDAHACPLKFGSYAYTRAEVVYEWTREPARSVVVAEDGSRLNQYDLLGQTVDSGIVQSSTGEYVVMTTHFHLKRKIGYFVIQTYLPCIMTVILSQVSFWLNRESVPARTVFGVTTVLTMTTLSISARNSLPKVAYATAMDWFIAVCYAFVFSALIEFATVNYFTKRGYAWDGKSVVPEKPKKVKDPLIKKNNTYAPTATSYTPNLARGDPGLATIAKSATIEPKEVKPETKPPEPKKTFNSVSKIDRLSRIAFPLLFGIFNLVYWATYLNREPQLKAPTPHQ
T1 sequence (P18507 whole entry): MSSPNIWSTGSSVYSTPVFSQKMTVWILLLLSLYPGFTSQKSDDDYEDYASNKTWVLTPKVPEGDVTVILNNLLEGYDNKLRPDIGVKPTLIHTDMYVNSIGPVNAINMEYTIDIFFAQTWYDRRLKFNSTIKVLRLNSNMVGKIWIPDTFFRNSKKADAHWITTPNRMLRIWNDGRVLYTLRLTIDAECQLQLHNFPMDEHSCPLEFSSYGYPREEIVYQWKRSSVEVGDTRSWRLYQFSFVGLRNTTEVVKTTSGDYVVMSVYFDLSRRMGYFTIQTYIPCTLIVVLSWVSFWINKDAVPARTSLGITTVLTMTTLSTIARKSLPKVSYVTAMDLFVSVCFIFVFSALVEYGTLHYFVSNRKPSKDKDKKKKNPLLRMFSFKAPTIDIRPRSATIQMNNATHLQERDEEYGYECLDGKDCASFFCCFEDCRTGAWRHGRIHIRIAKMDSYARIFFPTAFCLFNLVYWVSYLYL
T1 sequence (P28472 whole entry): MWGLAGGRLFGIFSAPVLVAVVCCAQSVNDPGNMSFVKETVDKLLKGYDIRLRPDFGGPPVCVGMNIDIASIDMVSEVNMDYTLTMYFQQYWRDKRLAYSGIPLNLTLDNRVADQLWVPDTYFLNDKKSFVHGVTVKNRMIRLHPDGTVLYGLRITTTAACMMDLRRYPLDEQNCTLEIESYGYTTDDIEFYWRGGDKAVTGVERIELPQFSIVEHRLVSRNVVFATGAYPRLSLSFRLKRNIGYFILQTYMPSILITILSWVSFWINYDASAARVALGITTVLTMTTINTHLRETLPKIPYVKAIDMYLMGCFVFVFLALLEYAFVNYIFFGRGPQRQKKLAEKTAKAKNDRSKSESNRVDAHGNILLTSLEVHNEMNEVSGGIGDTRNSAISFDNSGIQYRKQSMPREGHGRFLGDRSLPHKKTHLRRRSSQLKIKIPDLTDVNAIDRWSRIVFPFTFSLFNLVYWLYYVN
The data set can be described thus: Modulation of recombinant human GABA alpha1beta3gamma2 receptor expressed in HEK293 cells assessed as change in GABA-induced current at -80 mV holding potential preincubated for 3 mins followed by co-administration of GABA by electrophysiology method. The data set is classed as cell-based.

Data set [5] can be described thus: Drug uptake in Sprague-Dawley rat brain at 10 mg/kg, po measured after 60 mins by LC-MS/MS analysis. The data set is classed as ADME, organism-based. To be noted: read-out: Drug uptake. The method in brief: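 Sprague-Dawley rats (n = 3 per time point) were given 10 mg/kg p.o. Total plasma concentrations were taken at 15, 30, 60 and 120 min. Brain levels of the dosed ligand and of the carboxylic acid metabolite were taken at 60 or 120 min.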

Data set [6] relates to Rattus norvegicus. The data set can be described thus: Toxicity in water-deprived Sprague-Dawley rat assessed as effect on water drinking time during nonpunished period up to 60 mg/kg, po administered 30 mins prior to testing. To be noted: in vivo, 0.5 h. The data set is classed as organism-based.
Data set [7] concerns the target T2, GABA-A receptor; alpha-1/beta-3/gamma-2 (Homo sapiens) (UniProt P14867+P18507+P28472). As to the kind of experiment: Modulation of recombinant GABA alpha1beta3gamma2 receptor (unknown origin) expressed in Xenopus laevis oocytes assessed as change in GABA-induced EC(3 to 6) current at 10 uM by two-electrode voltage clamp assay. It counts as cell-based. The method in brief: as §1

For data set [8], the target named is T2, GABA-A receptor; alpha-1/beta-3/gamma-2 (Homo sapiens). The data set can be described thus: Modulation of recombinant GABA alpha1beta3gamma2 receptor (unknown origin) expressed in Xenopus laevis oocytes assessed as change in GABA-induced EC(3 to 6) current by two-electrode voltage clamp assay. It counts as cell-based. The gist of the method: as §1
Data set [9] has as its target T3, GABA-A receptor; alpha-5/beta-3/gamma-2 (Homo sapiens) (UniProt P18507+P28472+P31644). The data set can be described thus: Modulation of recombinant GABA alpha5beta3gamma2 receptor (unknown origin) expressed in Xenopus laevis oocytes assessed as change in GABA-induced EC(3 to 6) current at 10 uM by two-electrode voltage clamp assay. It counts as cell-based. The method in brief:
as §1

For data set [10], the system named is Brain. As to the kind of experiment: Fraction unbound in rat brain by equilibrium dialysis method. It counts as ADME, tissue-based. The method in brief:
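Fraction unbound was determined in vitro by equilibrium dialysis with rat plasma protein and rat brain.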
A general note: In equilibrium dialysis free small molecules cross a membrane that holds back macromolecules.

Data set [11] concerns Plasma. As to the kind of experiment: Unbound plasma concentration in Sprague-Dawley rat at 10 mg/kg, ip measured after 4 hrs. It counts as ADME, organism-based. To be noted: in vivo. The gist of the method: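 Male Sprague-Dawley rats (n = 3) received 10 mg/kg i.p., and total plasma concentration was measured at 4 h. Fraction unbound in plasma was determined in vitro by equilibrium dialysis with rat plasma protein. Unbound concentration was calculated as fraction unbound × total concentration.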

For data set [12], the target named is T3, GABA-A receptor; alpha-5/beta-3/gamma-2 (Homo sapiens). The data set can be described thus: Modulation of recombinant GABA alpha5beta3gamma2 receptor (unknown origin) expressed in Xenopus laevis oocytes assessed as change in GABA-induced EC(3 to 6) current at 1 uM by two-electrode voltage clamp assay. It counts as cell-based. The gist of the method: as §1

For the compound `C#Cc1ccc2c(c1)C(c1ccccn1)=NCc1c(-c3cnco3)ncn1-2`, the clearance in data set [1] was 21.7 mL/min/kg. Further, the Stability in data set [2] was 90%. For the same compound, the Activity is 100% in [3]; “Non-Toxic” in [6]; 232% in data set [7]; “Dose-dependent effect” in data set [8]; 246% in data set [9]; 158% in data set [12]. In addition, the EC50 in [4] amounted to 489 nM. Moreover, the concentration at 1 h in [5] is 3.64 µM. In data set [10], the Fu is recorded as 17.7%. The “Cp(f)” value in [11] was 0.552 µM.

The term EC50 denotes the concentration that produces a half-maximal response.
